Calls of active or inactive are those of the source. The calls are words filed in the database; no cut-off is given here.
Assays:
Homo sapiens [1] = organism: Homo sapiens; assay: Concentration inhibiting 50% of the copper induced lipid peroxidation determined using the thiobarbituric acid reactive substance and expressed as an MDA equivalent; assay type: functional
Method in brief: (§1)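 Human LDL was isolated by ultracentrifugation (1.019 < d < 1.063) from pooled EDTA (0.04%) plasma of healthy normolipidemic donors. Oxidation was driven by Cu²⁺ for 3 h at 37 °C, with compounds in DMSO added just before. TBARS was read by the Yagi method as MDA equivalents. Ten concentrations from 10⁻⁷ to 10⁻³ M were run in duplicate, with IC50 by linear regression. A ratio versus probucol corrected for LDL batch.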

Homo sapiens [2] = organism: Homo sapiens; assay: Tested for the activity ratio versus probucol; assay type: functional; method in brief: as §1
Mus musculus [3] = assay: Compound was tested for change in the LDL-VLDL fraction after (po) administration of 100 mg/kg in mice; assay type: functional
Method in brief: (§2)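 Groups of six mice were made hypercholesterolaemic by a high-cholesterol, cholic-acid diet for 7 days. Compound was dosed po, half on day 6 and half on day 7, then mice were fasted overnight without food or water. Serum total cholesterol and heparin-precipitated LDL-VLDL were compared with hypercholesterolaemic controls.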

Mus musculus [4] = assay: Compound was tested for change in the total cholesterol after (po) administration of 100 mg/kg in mice; assay type: functional; method in brief: as §2
Homo sapiens [5] = organism: Homo sapiens; assay: Concentration inhibiting 50% of the copper induced lipid peroxidation determined using th e thiobarbituric acid reactive substance and expressed as an MDA equivalent; Peroxidant; assay type: functional; method in brief: as §1
Rattus norvegicus = organism: Rattus norvegicus; assay: Inhibitory concentration against KCl induced rat thoracic aorta contraction; assay type: functional
Method in brief: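 Isolated rat aorta was contracted with hyperpotassic KCl (60 mM). Inhibition of contraction was measured over eight increasing concentrations (10⁻⁸ to 3 × 10⁻⁵ M), each in duplicate, on two preparations. IC50 came from the concentration–response curve by linear regression.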

Mus musculus [6] = assay: Compound was tested for the time before the first gasps after ip administration of 2.5 mg/kg in hypoxia test; inactive; assay type: functional, organism-based; parameters: dose 2.5 mg/kg
Method in brief: (§3)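 Male Swiss CD1 mice (25–30 g) were housed 1 week at 20–22 °C, 55% humidity, 12/12 light cycle. Compound was given ip 30 min before placing each mouse in a small box flushed with 96% N₂/4% O₂ at 12 L/min. Read-out was the time until the first gasps. Vincamine was the reference.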

Mus musculus [7] = assay: Compound was tested for the time before the first gasps after ip administration of 20 mg/kg in hypoxia test; assay type: functional; details: route intraperitoneal; method in brief: as §3
Mus musculus [8] = assay: Compound was tested for the time before the first gasps after ip administration of 2.5 mg/kg in hypoxia test; assay type: functional; details: route intraperitoneal; method in brief: as §3
Mus musculus [9] = assay: Compound was tested for change in the total cholesterol after (po) administration of 300 mg/kg in mice; assay type: functional; method in brief: as §2
Mus musculus [10] = assay: Compound was tested for the time before the first gasps after ip administration of 1 mg/kg in hypoxia test; assay type: functional; details: route intraperitoneal; method in brief: as §3
Homo sapiens [11] = organism: Homo sapiens; assay: Concentration inhibiting 50% of the copper induced lipid peroxidation determined using th e thiobarbituric acid reactive substance and expressed as an MDA equivalent; assay type: functional; method in brief: as §1
Homo sapiens [12] = organism: Homo sapiens; assay: Compound was tested for the activity ratio versus probucol; assay type: functional; method in brief: as §1
Mus musculus [13] = assay: Compound was tested for change in the LDL-VLDL fraction after (po) administration of 300 mg/kg in mice; assay type: functional; method in brief: as §2

SMILES | IC50 (Homo sapiens [1]) [nM] | Ratio (Homo sapiens [2]) | IC50 (Rattus norvegicus) [nM] | also measured
O=C(C1=COc2ccc(O)cc2O1)N1CCN(C(c2ccc(F)cc2)c2ccc(F)cc2)CC1 | 700 | 2.9 | – | –
COc1ccc2c(c1)OC=C(C(=O)N1CCN(C(c3ccc(F)cc3)c3ccc(F)cc3)CC1)O2 | > 100000 | <0.005 | – | –
COc1ccc(CN2CCN(C(=O)C3=COc4ccc(O)cc4O3)CC2)c(OC)c1OC | 3000 | 1.7 | – | –
CCCCN(C(=O)C1=COc2cc(O)c(C(C)(C)C)cc2O1)c1ccccc1 | 200 | 5 | – | –
CC(C)(Oc1ccc(CCNC(=O)c2ccc(Cl)cc2)cc1)C(=O)O [BEZAFIBRATE] | – | – | – | Change (Mus musculus [3]): -20%; Change (Mus musculus [4]): -25%
O=C(C1=COc2cc(O)ccc2O1)N1CCC(=C(c2ccc(F)cc2)c2ccc(F)cc2)CC1 | 500 | 2 | – | –
O=C(Oc1ccc2c(c1)OC=C(C(=O)N1CCN(C(c3ccc(F)cc3)c3ccc(F)cc3)CC1)O2)c1cccnc1 | – | – | – | IC50 (Homo sapiens [5]): Peroxidant
Oc1ccc2c(c1)OC=C(CN1CCC(=C(c3ccc(F)cc3)c3ccc(F)cc3)CC1)O2 | < 100 | >45 | – | –
O=C(C1COc2ccc(O)cc2O1)N1CCN(C(c2ccc(F)cc2)c2ccc(F)cc2)CC1 (configuration not stated) | 200 | 10 | 2200 | –
O=C(C1COc2cc(O)ccc2O1)N1CCN(C(c2ccc(F)cc2)c2ccc(F)cc2)CC1 (configuration not stated) | 3000 | 1.7 | 3000 | –
Fc1ccc(C(c2ccc(F)cc2)N2CCN(C/C=C/c3ccccc3)CC2)cc1 [FLUNARIZINE] | – | – | 270 | –
CCCCN(C(=O)C1=COc2ccc(O)cc2O1)c1ccccc1 | 400 | 2 | – | –
CC(C)(C)c1cc2c(cc1O)OC=C(C(=O)N1CCN(C(c3ccc(F)cc3)c3ccc(F)cc3)CC1)O2 | 1000 | 5 | 3100 | –
CCCCN(C(=O)C1=COc2cc(O)ccc2O1)c1ccccc1 | 1000 | 2 | – | –
O=C(C1=COc2ccccc2O1)N1CCN(C(c2ccc(F)cc2)c2ccc(F)cc2)CC1 | – | – | 1800 | –
CC[C@]12CCCN3CCc4c(n(c5ccccc45)[C@@](O)(C(=O)OC)C1)[C@@H]32 [VINCAMINE] | – | – | – | IA (Mus musculus [6]): inactive; Time (Mus musculus [7]): 147 s
Nc1ccc2c(c1)OC=C(C(=O)N1CCN(C(c3ccc(F)cc3)c3ccc(F)cc3)CC1)O2 | 35000 | 0.1 | – | –
O=C(C1=COc2cc(O)ccc2O1)N1CCN(C(c2ccc(F)cc2)c2ccc(F)cc2)CC1 | < 100 | >45 | 560 | Time (Mus musculus [8]): 108 s; Change (Mus musculus [9]): -7%; Time (Mus musculus [10]): 55 s; Time (Mus musculus [7]): 67 s
O=C(Nc1ccccc1)C1=COc2ccc(O)cc2O1 | – | – | – | IC50 (Homo sapiens [11]): 500 nM; Ratio (Homo sapiens [12]): 4
Oc1ccc2c(c1)OC=C(CN1CCN(C(c3ccc(F)cc3)c3ccc(F)cc3)CC1)O2 | 1000 | 5 | 570 | Time (Mus musculus [8]): 65 s; Change (Mus musculus [3]): -35%; Change (Mus musculus [9]): -48%; Change (Mus musculus [13]): -52%; Time (Mus musculus [10]): 78 s; Time (Mus musculus [7]): 60 s; Change (Mus musculus [4]): -33%
Oc1ccc2c(c1)OC=C(C(=S)N1CCN(C(c3ccc(F)cc3)c3ccc(F)cc3)CC1)O2 | 9000 | 0.5 | – | –
COc1ccc(CN2CCN(C(=O)C3COc4ccc(O)cc4O3)CC2)c(OC)c1OC (configuration not stated) | 1700 | 3 | – | –

Reference: ChEMBL document CHEMBL1134682, “A novel series of 2,6,7-substituted 2,3-dihydro-1,4-benzodioxin and 2,6,7-substituted 1,4-benzodioxin derivatives as lipid peroxidation inhibitors. Structure-activity relationships for high inhibition of human low-density lipoprotein peroxidation” (J Med Chem, 2001)
